A short description of one series: Cytotoxicity against human HCT116 cells assessed as growth inhibition at 20 uM after 72 hrs by CCK-8 assay. The following applies: HCT-116, 72 h, read-out: GI. Format: functional. A digest of the protocol:
(§1)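 Cells kept in RPMI 1640 with 10% heat-inactivated fetal calf serum and 1% streptomycin/penicillin at 37 °C, 5% CO2. After compound exposure, CCK-8 was added and cells were incubated 4 h at 37 °C, then absorbance was read at 450 nm. Viability is relative to untreated cells (100%). IC50 comes from nonlinear regression, mean of three separate determinations. Single-concentration screen at 20 µM.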
For orientation: Formazan colour is commonly taken as a measure of viable cells.
For `Cc1c(Cl)ccc2c1NC(=O)/C2=C/C(=O)OC(C)(C)C`, the inhibition of growth at 20 µM was found to be 89.9%.
Same read-out and setting: the same measure for `CC(C)(C)OC(=O)/C=C1/C(=O)Nc2ccc(OC(F)(F)F)cc21`: 87.7%; for `CC(C)c1ccc2c(c1)/C(=C\C(=O)OC(C)(C)C)C(=O)N2`: 89.4%.
In the case of `CN1C(=O)/C(=C/C(=O)OC(C)(C)C)c2ccccc21`, the inhibition of growth at 20 µM worked out at 87.5%.

A further series is described as follows: Cytotoxicity against human SW480 cells assessed as growth inhibition at 20 uM after 72 hrs by CCK-8 assay. Format: functional. Particulars: SW480, 72 h, read-out: GI. The method, boiled down:
as §1
As for `Cc1c(Cl)ccc2c1NC(=O)/C2=C/C(=O)OC(C)(C)C`, the inhibition of growth at 20 µM was determined as 77.2%.
Regarding `CC(C)(C)OC(=O)/C=C1/C(=O)Nc2ccc(OC(F)(F)F)cc21`, the inhibition of growth at 20 µM amounted to 77.8%.
The same measure, in the same setting: the same measure for `CC(C)c1ccc2c(c1)/C(=C\C(=O)OC(C)(C)C)C(=O)N2`: 78.5%; for `CN1C(=O)/C(=C/C(=O)OC(C)(C)C)c2ccccc21`: 77.8%.

A short description of the next series: Cytotoxicity against human SK-BR-3 cells assessed as growth inhibition at 20 uM after 72 hrs by CCK-8 assay. The class given is functional. Particulars: SK-BR-3, 72 h, read-out: GI. A digest of the protocol: as §1
In the case of `Cc1c(Cl)ccc2c1NC(=O)/C2=C/C(=O)OC(C)(C)C`, the inhibition of growth at 20 µM was determined as 87.9%.
Still for that read-out and setting: the same measure for `CC(C)(C)OC(=O)/C=C1/C(=O)Nc2ccc(OC(F)(F)F)cc21`: 88.1%.
For `CC(C)c1ccc2c(c1)/C(=C\C(=O)OC(C)(C)C)C(=O)N2`, the inhibition of growth at 20 µM turned out to be 88.5%.
With `CN1C(=O)/C(=C/C(=O)OC(C)(C)C)c2ccccc21`, the inhibition of growth at 20 µM worked out at 87.6%.

A short description of the next series: Cytotoxicity against human L02 cells assessed as growth inhibition at 20 uM after 72 hrs by CCK-8 assay. Format: toxicity, cell-based. Particulars: read-out: GI. A digest of the protocol: as §1
`Cc1c(Cl)ccc2c1NC(=O)/C2=C/C(=O)OC(C)(C)C`: the inhibition at 72 h, 20 µM is 64.3%.
Still for that read-out and setting: the same measure for `CC(C)(C)OC(=O)/C=C1/C(=O)Nc2ccc(OC(F)(F)F)cc21`: 61.3%; for `CC(C)c1ccc2c(c1)/C(=C\C(=O)OC(C)(C)C)C(=O)N2`: 63.8%.
The same measure, in the same setting: the same measure for `CN1C(=O)/C(=C/C(=O)OC(C)(C)C)c2ccccc21`: 61.4%.

Another series can be described thus: Cytotoxicity against human HL60 cells after 72 hrs by CCK-8 assay. Particulars: HL-60, 72 h. The class given is functional, cell-based. The method, boiled down:
as §1
Broadly, the IC50 is the concentration that inhibits the measured activity by half. A higher IC50 goes with lower potency. `Cc1c(Cl)ccc2c1NC(=O)/C2=C/C(=O)OC(C)(C)C` yielded an IC50 of 3.64 µM. That is a single-digit micromolar value.
The same measure, in the same setting: for `CC(C)(C)OC(=O)/C=C1/C(=O)Nc2ccc(OC(F)(F)F)cc21` the value was 4.48 µM; for `CC(C)c1ccc2c(c1)/C(=C\C(=O)OC(C)(C)C)C(=O)N2`, 5.29 µM.
Same read-out and setting: for `CN1C(=O)/C(=C/C(=O)OC(C)(C)C)c2ccccc21` the value was 2.76 µM.

The next series can be described thus: Cytotoxicity against human OVCAR3 cells assessed as growth inhibition at 20 uM after 72 hrs by CCK-8 assay. Particulars: OVCAR-3, 72 h, read-out: GI. Format: functional. A digest of the protocol:
as §1
As to `Cc1c(Cl)ccc2c1NC(=O)/C2=C/C(=O)OC(C)(C)C`, the inhibition of growth at 20 µM is 57.4%.
The same measure, in the same setting: the same measure for `CC(C)(C)OC(=O)/C=C1/C(=O)Nc2ccc(OC(F)(F)F)cc21`: 59%; for `CC(C)c1ccc2c(c1)/C(=C\C(=O)OC(C)(C)C)C(=O)N2`: 59.7%.
The same measure, in the same setting: for `CN1C(=O)/C(=C/C(=O)OC(C)(C)C)c2ccccc21` the value was 57.1%.

The next series can be described thus: Cytotoxicity against human MDA-MB-231 cells assessed as growth inhibition at 20 uM after 72 hrs by CCK-8 assay. Particulars: MDA-MB-231, 72 h, read-out: GI. Format: functional. The method, boiled down:
as §1
Consider `Cc1c(Cl)ccc2c1NC(=O)/C2=C/C(=O)OC(C)(C)C`, for which the inhibition of growth at 20 µM turned out to be 87.3%.
Still for that read-out and setting: for `CC(C)(C)OC(=O)/C=C1/C(=O)Nc2ccc(OC(F)(F)F)cc21` the value was 86.9%.
`CC(C)c1ccc2c(c1)/C(=C\C(=O)OC(C)(C)C)C(=O)N2`: the inhibition of growth at 20 µM came out at 87.7%.
The same measure, in the same setting: for `CN1C(=O)/C(=C/C(=O)OC(C)(C)C)c2ccccc21` the value was 86.6%.

A short description of the next series: Cytotoxicity against human L02 cells after 72 hrs by CCK-8 assay. The class given is toxicity, cell-based.
Conditions: not given
A digest of the protocol: as §1
`Cc1c(Cl)ccc2c1NC(=O)/C2=C/C(=O)OC(C)(C)C`: the 50% inhibitory concentration (IC50) at 72 h amounted to 6.26 µM.
Same read-out and setting: for `CC(C)(C)OC(=O)/C=C1/C(=O)Nc2ccc(OC(F)(F)F)cc21` the value was 4.04 µM; for `CC(C)c1ccc2c(c1)/C(=C\C(=O)OC(C)(C)C)C(=O)N2`, 3.36 µM.
Same read-out and setting: the same measure for `CN1C(=O)/C(=C/C(=O)OC(C)(C)C)c2ccccc21`: 4.32 µM.

Another series can be described thus: Cytotoxicity against human L02 cells. The class given is toxicity, cell-based.
Conditions: not given
Molecule `CN1C(=O)/C(=C/C(=O)OC(C)(C)C)c2ccccc21` came in with an IC50 of 12.2 µM.

Another series can be described thus: Cytotoxicity against human Saos2 cells assessed as growth inhibition at 20 uM after 72 hrs by CCK-8 assay. Format: functional. Particulars: SAOS-2, 72 h, read-out: GI. The method, boiled down: as §1
Turning to `Cc1c(Cl)ccc2c1NC(=O)/C2=C/C(=O)OC(C)(C)C`, the inhibition of growth at 20 µM was determined as 82.6%.
Still for that read-out and setting: the same measure for `CC(C)(C)OC(=O)/C=C1/C(=O)Nc2ccc(OC(F)(F)F)cc21`: 80.1%.
On the same count and under the same terms, the same measure for `CC(C)c1ccc2c(c1)/C(=C\C(=O)OC(C)(C)C)C(=O)N2`: 82.8%; for `CN1C(=O)/C(=C/C(=O)OC(C)(C)C)c2ccccc21`: 81.9%.

A short description of a further series: Cytotoxicity against human HL60 cells assessed as growth inhibition at 20 uM after 72 hrs by CCK-8 assay. The class given is functional. Particulars: HL-60, 72 h, read-out: GI. A digest of the protocol:
as §1
Turning to `Cc1c(Cl)ccc2c1NC(=O)/C2=C/C(=O)OC(C)(C)C`, the inhibition of growth at 20 µM worked out at 82.9%.
Still for that read-out and setting: for `CC(C)(C)OC(=O)/C=C1/C(=O)Nc2ccc(OC(F)(F)F)cc21` the value was 95.9%; for `CC(C)c1ccc2c(c1)/C(=C\C(=O)OC(C)(C)C)C(=O)N2`, 94.4%; for `CN1C(=O)/C(=C/C(=O)OC(C)(C)C)c2ccccc21`, 94.7%.

The next series can be described thus: Antitumor activity against human HepG2 cells assessed as growth inhibition at 20 uM after 72 hrs by CCK-8 assay. Format: functional. The following applies: HepG2, 72 h, read-out: GI. The method, boiled down: as §1
In the case of `Cc1c(Cl)ccc2c1NC(=O)/C2=C/C(=O)OC(C)(C)C`, the inhibition of growth at 20 µM turned out to be 69.7%.
As for `CC(C)(C)OC(=O)/C=C1/C(=O)Nc2ccc(OC(F)(F)F)cc21`, the inhibition of growth at 20 µM was 88.4%.
On the same count and under the same terms, for `CC(C)c1ccc2c(c1)/C(=C\C(=O)OC(C)(C)C)C(=O)N2` the value was 90.5%; for `CN1C(=O)/C(=C/C(=O)OC(C)(C)C)c2ccccc21`, 88.4%.

The values above are taken from ChEMBL document CHEMBL3877250, “Design, synthesis, and biological evaluation of (2E)-(2-oxo-1, 2-dihydro-3H-indol-3-ylidene)acetate derivatives as anti-proliferative agents through ROS-induced cell apoptosis” (Eur J Med Chem, 2016).
